Source: PubChem BioAssay (several laboratories)
Rows were chosen to be rich in hits. Some 3.8% of all compounds tested hit in one or more screens of this group.
HSF1 inhib: HSF1 inhibition | NIH3T3-HGL HSE-luciferase, MG132-induced, luminescence 8 h; hits give low values | activity change, negative = inhibition, % at 7.5 µM (by protocol) | 300,000 tested, 0.77% active | AID 2098;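 active means more than half of replicate wells show activity change below -50%, luminescence cut by over half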;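 further: luciferase reports HSF-1 transcriptional activity via heat shock element; 0% = median of DMSO wells and -100% = zero luminescence signal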
HSF-1 act: increases HSF-1 driven luciferase reporter signal; activation, % at 9 µM; 300,000 tested, 1.7% active; NIH3T3-HGL HSF-1 luciferase reporter, MG132, 8 h; 100% = twice DMSO control signal; AID 504408;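 active means mean replicate activation of at least 50% with a set share of replicates each reaching 50%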;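 further: 0% = median of the neutral control wells and 100% = twice that signal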
HSP90 inh: blocks HSP90-mediated luciferase refolding in reticulocyte lysate; Rabbit reticulocyte lysate, luciferase refolding luminescence, 3 h; inhibition, % at 5.6 µM; 290,000 tested, 0.91% active;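 active means inhibition above the screen-wide mean plus 3 SD, computed separately per campaign, cut at about 16% in these data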;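 further: 0% = DMSO wells and 100% = 60 µM geldanamycin wells; inhibitors lower the luminescence because luciferase stays unfolded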
Hep lipid drop: hepatic lipid droplet formation modulation; AID 1656; 240,000 tested, 0.4% active; inhibition, % at 6.5 µM; AML12 mouse hepatocytes, oleate lipid droplets, BODIPY imaging;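 active means lipid droplet intensity inhibited by at least 50%, with more than 500 cells counted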
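Technique: fluorescence imaging, 20x objective, two fields per well / Assay system: AML12 hepatocytes (mouse) / Measure: % inhibition of lipid droplet signal / Doses: 6.5 µM single-point dosing / Incubation: overnight exposure / Reagent: 100 µM oleic acid challenge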
HCV NS3 hel inh: inhibitors of Hepatitis C virus NS3 helicase. NS3 helicase DNA unwinding, Cy5 molecular beacon fluorescence. inhibition, % at 10.9 µM. 290,000 tested, 0.56% active. AID 1800;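 active means inhibition above the mean of all tested compounds plus 3 SD, set per campaign, cut at about 35% in these data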;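 further: 0% = DMSO wells and 100% = thioflavine S control wells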
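System: HCV NS3 helicase fragment; control set: DMSO and thioflavine S; technique: Cy5 fluorescence at 0 and 60 min, beacon hairpin quenching; reagent: beacon DNA duplex substrate plus ATP; replicates: singlicate; schedule: 1 h reaction at 25 °C, ATP-initiated; medium: MOPS buffer pH 6.5 with MgCl2, DTT, Tween20, BSA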
NS3 helicase cf: HCV NS3 helicase inhibition, confirmation assay. shares compounds with HCV NS3 hel inh. NS3 helicase DNA unwinding, Cy5 molecular beacon fluorescence. inhibition, % at 10.9 µM. 1,600 tested, 31% active;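 active means inhibition above the mean of all tested compounds plus 3 SD, cutoff set per campaign, cut at about 36% in these data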
FID counter trip: intercalator displacement, NS3 helicase counter-screen; shares compounds with HCV NS3 hel inh; DNA fluorescent intercalator displacement, fluorescence; inhibition, % at 7.9 µM; 1,600 tested, 4% active; in the data active means inhibition above about 37%;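 further: 0% = vehicle and 100% = reference compound; higher means more displacement of ethidium bromide from the DNA hairpin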
FID counter DR: counter-screen for HCV NS3 helicase inhibitors: DNA intercalator displacement dose response. shares compounds with HCV NS3 hel inh. fluorescent intercalator displacement from DNA, fluorescence. IC50, µM. 120 tested, under 10 active. AID 2172; call rule not given here
* hit, by the source's call; / = no result shown.

SMILES | HSF1 inhib | HSF-1 act | HSP90 inh | Hep lipid drop | HCV NS3 hel inh | NS3 helicase cf | FID counter trip | others
CCc1ccc(CN(Cc2cccnc2)C(=O)/C=C/c2ccc(OC)cc2)cc1 | 13 | 5 | 7 | 2 | -68 | / | /
CCN1C(=O)/C(=C/c2ccc(C)o2)N(C)C1=S | -9 | 7 | 0 | 23 | 17 | / | /
CCOC(=O)Nc1ccc2c(c1)N(C(=O)CN(CC)CC)c1ccccc1CC2 | -18 | -35 | 3 | / | 2 | / | /
CCn1cc(S(=O)(=O)N2CCN(Cc3cccc(Cl)c3)CC2)cn1 | 2 | 41 | 4 | 10 | 5 | / | /
O=C(O)CN1C(=O)/C(=C\c2cc(Br)ccc2OCc2ccccc2Cl)SC1=S | -7 | 14 | -1 | -16 | 47* | 69* | 48*
COC(=O)[C@]1(C)N[C@H](c2ccc(-c3ccc(F)cc3)cc2)[C@@H]2C(=O)N(C)C(=O)[C@@H]21 | -10 | -8 | / | / | / | / | /
CCc1cc2cc(C)ccc2nc1SCC(=O)NC1CCCC1 | -1 | 10 | 3 | 12 | 55* | 1 | -14
O=C1c2cccnc2C(=O)N1c1cccc([N+](=O)[O-])c1 | -9 | -17 | -4 | -13 | 6 | / | /
CCc1c(C)c2cc(Cl)c(O)c(CN(CC)CC)c2oc1=O | -3 | -6 | 1 | -1 | 49* | -12 | 1
CCc1nc(OCc2ccco2)c2sc3nc4c(cc3c2n1)COC(C)(C)C4 | / | / | 16* | 1 | 48* | -14 | -18
O=C1/C(=C\c2cc(Br)cc(Br)c2O)SC(=S)N1Cc1ccccc1 | -8 | -5 | -2 | -1 | 57* | 75* | 29
Cc1noc(C)c1S(=O)(=O)N(CC(=O)NCCc1ccccc1)c1ccc(C(C)C)cc1 | 18 | 40 | 10 | -14 | 37* | -9 | -27
CCCCCC(=O)N/N=C/c1ccc([N+](=O)[O-])o1 | 8 | 4 | 1 | -8 | 39* | -10 | 2
COc1cc(/C=C2/SC(=S)N(Cc3ccccc3)C2=O)ccc1OCC(=O)O | 14 | 15 | 2 | 6 | 37* | 35 | 32
CCOC(=O)C1Nc2ccc(Br)cc2C2C=CCC12 (centres undefined) | -2 | -4 | -2 | 2 | 39* | 26 | -4
O=C(O)c1ccc2nc(-c3ccco3)c(-c3ccco3)nc2c1 | -2 | 16 | -1 | 4 | 45* | 67* | 10
Cc1[nH]n(C(N)=S)c(=O)c1N=Nc1cccc(Cl)c1 | 25 | 30 | 11 | / | 58* | -20 | 17
N#CCSc1nc2sccc2c(=O)n1-c1ccccc1 | -4 | -20 | -1 | 5 | 37* | -16 | 6
Nc1nc(-c2ccc(F)cc2)cc(C(F)(F)F)n1 | 3 | 7 | 8 | 5 | -1 | / | /
CC(=O)OCCNc1cc(SCc2ccco2)c2nonc2c1[N+](=O)[O-] | -1 | 17 | 3 | -3 | 47* | -17 | 20
CC(NC(=O)CN1CCCC1)c1ccccc1 (centres undefined) | -7 | 2 | -4 | 4 | 0 | / | /
O=C(O)CN1C(=O)/C(=C\c2cc(Br)ccc2OCc2ccc([N+](=O)[O-])cc2)SC1=S | 15 | 38 | -2 | -31 | 56* | 66* | 56*
COc1ccc(C(=S)N2CCOCC2)cc1OS(=O)(=O)c1ccc(Br)cc1 | 4 | -10 | 1 | 11 | -1 | / | /
Cc1cc(C)nc(OC(C(=O)O)C(OCc2ccccc2)(c2ccccc2)c2ccccc2)n1 (centres undefined) | 2 | 19 | -3 | / | 37* | 74* | -40
COCCOC(=O)c1[nH]c2c(c1C)C(=O)CC(c1ccco1)C2 (centres undefined) | -11 | -11 | -3 | -40 | 47* | -6 | 2
SMILES | HSF1 inhib | HSF-1 act | HSP90 inh | Hep lipid drop | HCV NS3 hel inh | NS3 helicase cf | FID counter trip | others
Cc1cc(NCc2ccccn2)n2nc(C)c(-c3ccc(Cl)cc3)c2n1 | / | / | 4 | -10 | -13 | / | /
COc1ccc(N(CC(=O)Nc2cccc(C)c2)S(=O)(=O)c2ccc(C)cc2)cc1OC | -3 | 18 | 2 | -1 | 92* | -6 | -3
Cc1ccc(C)c(N2CCN(CCCNC(=O)Cn3c(=O)c4cccn4c4cccnc43)CC2)c1 | -4 | 10 | -1 | -18 | -33 | / | /
O=C(CCl)c1cc2c3c(c1)CC(=O)N3CCC2 | 0 | -5 | -1 | -17 | -3 | / | /
COc1ccccc1COc1ccc2c(C)c(CC(=O)O)c(=O)oc2c1C | 3 | 8 | -5 | -12 | 48* | 15 | -21
CC(C)c1ccc(C2CC(=O)N3CN(C)CSC3=C2C#N)cc1 (centres undefined) | 8 | -15 | -1 | / | 45* | 25 | -5
Cc1cc(-c2ccc(C)c(S(=O)(=O)NCCCN3CCCCCC3)c2)on1 | 2 | 18 | 4 | -4 | -23 | / | /
CC1CC(=O)c2c(cc3c(-c4c(O)cc(O)c5c(O)c6c(cc45)OC(C)CC6=O)c(O)cc(O)c3c2O)O1 (centres undefined) | -3 | -5 | 3 | 20 | 98* | 123* | 72*
COc1cccc(-c2cc(C(=O)Nc3ccccc3)c3ccccc3n2)c1 | 8 | 9 | / | / | / | / | /
CN(C(=O)c1cccs1)C1(C)CCS(=O)(=O)C1 (centres undefined) | -7 | -3 | -3 | -52 | 4 | / | /
Cc1cc(C)cc(NCc2ccncc2)c1 | -2 | 0 | 1 | -2 | 2 | / | /
CCc1cc2c(=O)n(Cc3ccco3)c(SCc3c(C)noc3C)nc2s1 | 17 | 6 | 4 | -26 | 51* | 48* | -30 | FID counter DR=>79
CCN(CC)C(=O)CSC1=N/C(=C/c2ccco2)C(=O)N1c1ccc(OC)c(Cl)c1 | 45 | 67* | 4 | -16 | 38* | -9 | -28
O=C(Nc1nc2c(F)cc(F)cc2s1)C1CC(=O)N(Cc2ccco2)C1 (centres undefined) | 5 | 8 | 2 | 1 | 41* | -8 | -27
O=C(O)c1ccc(NC(=O)c2ccc(Cl)cc2)c(NC(=O)c2ccc(Cl)cc2)c1 | -1 | -16 | -7 | 4 | 6 | / | /
